Assay outcomes: PubChem BioAssay, Sanford-Burnham Center for Chemical Genomics
Apaf-1 act – activates human Apaf-1 apoptosome; AID 489031; Apaf-1 apoptosome caspase-3 activation, DEVD-Rh110 fluorescence; stronger effect = lower value; O14727; activity change, negative = activation, % at 20 µM; hit rate 0.31% among 330,000;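 active = activity change at or below -40% at 20 µM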
Target sequence (O14727 whole entry, looked up): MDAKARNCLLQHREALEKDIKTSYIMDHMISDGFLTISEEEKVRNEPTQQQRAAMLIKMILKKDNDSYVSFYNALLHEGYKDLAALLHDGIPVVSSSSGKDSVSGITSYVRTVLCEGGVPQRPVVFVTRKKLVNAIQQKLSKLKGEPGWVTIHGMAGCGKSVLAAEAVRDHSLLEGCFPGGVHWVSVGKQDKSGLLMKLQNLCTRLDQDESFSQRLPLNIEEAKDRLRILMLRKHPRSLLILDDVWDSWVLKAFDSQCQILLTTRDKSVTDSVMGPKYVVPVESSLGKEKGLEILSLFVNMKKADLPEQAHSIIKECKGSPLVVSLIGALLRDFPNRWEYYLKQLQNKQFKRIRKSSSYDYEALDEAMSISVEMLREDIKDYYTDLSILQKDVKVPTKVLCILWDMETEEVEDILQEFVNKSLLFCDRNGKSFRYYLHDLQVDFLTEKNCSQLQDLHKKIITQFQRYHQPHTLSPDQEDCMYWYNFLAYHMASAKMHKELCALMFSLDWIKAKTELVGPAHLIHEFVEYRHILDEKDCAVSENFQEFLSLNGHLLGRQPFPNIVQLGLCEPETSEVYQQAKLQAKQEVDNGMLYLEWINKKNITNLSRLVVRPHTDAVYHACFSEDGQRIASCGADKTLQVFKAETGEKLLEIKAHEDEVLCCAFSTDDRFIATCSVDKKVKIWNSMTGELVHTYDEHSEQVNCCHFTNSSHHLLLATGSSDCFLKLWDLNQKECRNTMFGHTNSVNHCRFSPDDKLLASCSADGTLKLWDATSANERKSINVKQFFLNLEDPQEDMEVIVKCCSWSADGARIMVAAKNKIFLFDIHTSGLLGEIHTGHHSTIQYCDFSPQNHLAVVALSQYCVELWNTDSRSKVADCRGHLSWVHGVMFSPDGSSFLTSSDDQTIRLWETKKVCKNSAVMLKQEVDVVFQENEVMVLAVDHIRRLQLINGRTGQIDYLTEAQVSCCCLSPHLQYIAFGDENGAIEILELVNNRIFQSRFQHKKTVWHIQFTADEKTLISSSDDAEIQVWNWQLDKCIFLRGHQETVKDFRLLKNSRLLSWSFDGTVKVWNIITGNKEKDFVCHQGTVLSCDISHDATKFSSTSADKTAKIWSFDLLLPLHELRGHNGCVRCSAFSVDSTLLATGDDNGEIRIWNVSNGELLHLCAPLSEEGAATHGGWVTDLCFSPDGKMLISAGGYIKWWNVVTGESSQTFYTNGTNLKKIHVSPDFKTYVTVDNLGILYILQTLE
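Assay system – biochemical Apaf-1 apoptosome reconstitution · Medium – 20 mM HEPES buffer, pH 7.5, containing CHAPS and BSA · Incubation – 30 min preincubation, 50 min reaction, room temperature · Measured by – Caspase-3-released Rh110 fluorescence, 540 nm emission, 480 nm excitation · Read-out – Caspase-3 cleavage activity downstream of Apaf-1 activation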
Rh110 act interf – interferes with Rh110 fluorescence, flagging false Apaf-1 activators | shares compounds with Apaf-1 act | Rh110 fluorescence interference, quenched caspase reaction, Ex480/Em540 | fluorescence interference (activity change), % at 20 µM, hits read low | 980 tested, under 10 active;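 active = mean activity change at or below -40% when tested at 20 µM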
Apaf-1 act conf2 – confirmation of human Apaf-1 activators | shares compounds with Apaf-1 act | reconstituted apoptosome caspase-3 activity, DEVD-Rh110 fluorescence; stronger effect = lower value | activity change, negative = activation, % at 20 µM | hit rate 5% among 980 | AID 504617;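 active = mean activity change at or below -40%, meaning activation of 40% or more, at 20 µM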
An asterisk follows results filed as active; · = no result given. The list is a sample of the results.

SMILES | Apaf-1 act | Rh110 act interf | Apaf-1 act conf2
COc1ccccc1N=Nc1ccc(O)c2ncccc12 | 90.0 | · | ·
COc1cccc(NC(=O)C2CCCO2)c1 (centres undefined) | -114.4* | 9.7 | 13.3
O=C1C=C(O)c2cccc(O)c2C1=O | 43.8 | · | ·
O=C(O)c1cc(O)c2c(c1)[C@@H]([C@H]1c3cc(C(=O)O)cc(O)c3C(=O)c3c(O[C@@H]4O[C@H](CO)[C@@H](O)[C@H](O)[C@H]4O)cccc31)c1cccc(OC3O[C@H](CO)[C@@H](O)[C@H](O)[C@H]3O)c1C2=O (some centres undefined) | 95.4 | · | ·
Cc1ccc(S(=O)(=O)N2CCN(C(=O)CCOc3cc(C)ccc3C)CC2)cc1 | 40.4 | · | ·
O=C(/C=C/c1ccoc1)c1ccccc1O | -133.5* | -0.9 | 9.0
O=C1c2ccccc2C(=O)c2c1oc(C(F)(F)F)c2C(=O)c1ccccc1 | 78.6 | · | ·
COC(=O)c1ccccc1NC(=O)CN1C(=O)CSC1=O | -48.4* | -5.6 | 8.4
CC1CCN(C2=C(NS(=O)(=O)c3ccc(Cl)cc3)C(=O)c3ccccc3C2=O)CC1 | 46.4 | · | ·
CCOc1ccccc1NC(=O)COc1ccc2ccc(=O)oc2c1 | -86.6* | 3.3 | 2.9
O=C(C[C@H]1C[C@H](C(=O)N2CCCCC2)[C@@]2(CCc3ccccc3)c3[nH]c4ccc(Cl)cc4c3CCN2C1=O)NCCCn1ccnc1 | 60.6 | · | ·
CCCN1CCN(C(=S)Nc2ccccc2C(F)(F)F)CC1 | -81.1* | 2.8 | 13.0
Nc1c(S(=O)(=O)c2cccs2)c2nc3ccccc3nc2n1CCc1ccccc1 | 70.8 | · | ·
Oc1cccc2c(NC(=S)Nc3ccc(SC(F)F)cc3)cccc12 | 53.2 | · | ·
Cc1nn(Cc2ccc(F)cc2)c(Cl)c1/C=N/NC(=O)c1cccnc1 | -49.2* | -1.6 | 9.7
CC(C)=CCC1=C(OCC(=O)O)C(=O)c2ccccc2C1=O | 95.3 | · | ·
Cn1nc(-c2ccccn2)nc2c(=O)n(C)c(=O)nc1-2 | 98.1 | · | ·
CC(=O)OCCCNc1cc(SCc2ccco2)c2nonc2c1[N+](=O)[O-] | 73.8 | · | ·
CC(C)CNC(=O)c1c(F)c(F)c(F)c(F)c1F | -53.7* | 8.1 | 6.5
CC[C@H](C)[C@@H](C(=O)NCCCCCCCCCCC(=O)N1CCN(C(=O)OC(C)(C)C)CC1)n1cc(CCCCN=C(NC(=O)OC(C)(C)C)NC(=O)OC(C)(C)C)nn1 | 56.1 | · | ·
CC(=O)N(C)C1=C(O)c2ccccc2C(=O)C1=O | 40.4 | · | ·
O=C(O)c1ccccc1-c1ccc(/C=c2\sc3nc4cc(Br)cnc4n3c2=O)o1 | 72.2 | · | ·
CCCN(CC1CC1)c1nc(N)c2c(N)nc(OC)cc2c1C#N | 93.2 | · | ·
CSc1ccc(/C=N/NC(=O)CNc2cccc3ccccc23)cc1 | 85.7 | · | ·
O=C(N/N=C/c1ccccc1O)C1(O)c2ccccc2-c2ccccc21 | -59.2* | 6.0 | 13.0
SMILES | Apaf-1 act | Rh110 act interf | Apaf-1 act conf2
COc1cc2[nH]c(=O)n(Cc3ccc(C(=O)NC4CCCC4)cc3)c(=O)c2cc1OC | -52.8* | 6.7 | 3.4
CCCNC(=O)c1ccc(SC)cc1OC | -173.5* | 8.8 | 4.6
CC[C@@H](C)[C@@H]1CN([C@@H](CN2CCC[C@H]2CN2C(N)=NC[C@H]2C(C)C)C(C)C)C(=N)N1CCc1ccc(Cl)c(Cl)c1 | 51.0 | · | ·
Cc1cccc(OCc2n(CC(=O)OC3CC(C)CCC3C(C)C)c3ccccc3[n+]2C)c1 (centres undefined) | 50.3 | · | ·
O=C(O)CCN1C(=O)/C(=C2\C(=O)N(Cc3ccccc3Cl)c3ccccc32)SC1=S | -120.8* | -0.8 | -30.8
Cc1noc(C)c1COC(=O)C1COc2ccccc2O1 (centres undefined) | -72.6* | -6.3 | 12.0
CCOc1ccc2nc3cc(NCc4ccc(OC)cc4)ccc3c(N)c2c1 | 96.5 | · | ·
CCN(CC)CCOc1ccc(/C(=C(\Cl)c2ccccc2)c2ccccc2)cc1 | 66.5 | · | ·
CCCCCCCCCCOC(=O)Cn1c(COc2cccc(C)c2)[n+](C)c2ccccc21 | 79.4 | · | ·
CN(C)S(=O)(=O)Oc1cccc(C(=O)Nc2ccc(Cl)c(Cl)c2)c1 | -40.4* | 2.3 | 14.3
CN(C)CCCNC(=O)CC1C[C@H](C(=O)N2CCCCC2)[C@@]2(CCc3ccccc3)c3[nH]c4ccccc4c3CCN2C1=O (some centres undefined) | 45.9 | · | ·
COc1ccc(/C=N/NC(=O)c2ccc(CSc3nncn3C)cc2)cc1OC | -192.0* | 2.6 | -1.2
COc1ccc(C(=O)Nc2ccccc2C(=O)NC(Cc2ccc(O)cc2)C(=O)NNC(=O)c2ccccc2Cl)cc1 (centres undefined) | -47.6* | 3.3 | 16.5
Cc1ccc(S(=O)(=O)NC2=C(N3CCN(c4ccccc4F)CC3)C(=O)c3ccccc3C2=O)cc1 | 75.9 | · | ·
COc1ccc(/C=N/NC(=O)CNC(=O)/C=C/c2ccco2)cc1OC | -407.5* | -8.0 | 4.7
CC(C)[C@@H]1CN=C(N)N1C[C@@H]1CCCN1C[C@H](C)N1C[C@@H](Cc2ccccc2)N(CCc2ccc(Cl)c(Cl)c2)C1=N | 53.9 | · | ·
O=C(N/N=C/c1cn(-c2ccccc2)nc1-c1cccnc1)c1ccccc1 | -51.6* | -0.2 | 16.3
c1ccc2c(C[C@@H]3CNCCN3CCCCC3CCCCC3)cccc2c1 | 70.9 | · | ·
CCC(=O)OCCNc1cc(Sc2nc3ccccc3s2)c2nonc2c1[N+](=O)[O-] | 45.7 | · | ·
C/C(=C\C(=S)Nc1ccccc1)Nc1cccc2ccccc12 | 96.6 | · | ·
CC(=O)Nc1c(I)c(NC(C)=O)c(I)c(C(=O)O)c1I | 10.6 | · | ·
CC(C)(C)OC(=O)[C@H](Cc1ccccc1)NC(=O)c1nc[nH]c1C(=O)N[C@@H](CCCCN)C(=O)OC(C)(C)C | 50.9 | · | ·
CC(C)C[C@@H]1CN=C(N)N1C[C@@H]1CCCN1C[C@@H](C(C)C)N1C[C@@H](Cc2ccccc2)N(CCc2ccc(Cl)c(Cl)c2)C1=N | 63.4 | · | ·
NC(N)=Nc1cc2ccccc2c2ccccc12 | 76.8 | · | ·
CC(=O)N1CCC(=O)Nc2ccc([N+](=O)[O-])cc21 | -64.4* | 4.8 | 9.9
SMILES | Apaf-1 act | Rh110 act interf | Apaf-1 act conf2
CC1=NN(c2ccc(C)c(C)c2)C(=O)C1C(c1cccc(O)c1)C1C(=O)N(c2ccc(C)c(C)c2)N=C1C (centres undefined) | 87.0 | · | ·
CC(=O)c1cccc(CN2CCN(C3CCCC3)C(CCO)C2)c1 (centres undefined) | -300.2* | -2.1 | 11.8
O=C(NCC(F)(F)F)c1ccc(S(=O)(=O)Nc2ccccc2N2CCCC2)cc1 | 54.2 | · | ·
c1ccc2c(C[C@@H]3CNCCN3CC3CCCCC3)cccc2c1 | 43.7 | · | ·
C#CCOCCOCCOCCNc1nc(N2CCN(C(=O)CCCCCCCCCCNC(=O)[C@H](CCCCN)n3cc(CCO)nn3)CC2)nc(N2CCN(C(=O)CCCCCCCCCCNC(=O)[C@@H]([C@H](C)O)n3cc(C)nn3)CC2)n1 | 59.2 | · | ·
Nc1ncc2[nH]cnc2n1 | -4.1 | · | ·
CC(C)CCn1c(N)c(S(=O)(=O)c2cccs2)c2nc3ccccc3nc21 | 51.2 | · | ·
O=S(=O)(c1ccc(F)cc1)N1CCN(S(=O)(=O)c2ccc3c(c2)OCCO3)CC1 | -217.4* | 0.3 | 12.7
CC1CCN(S(=O)(=O)c2ccc3c4c2CC(=O)N4CC(C)S3)CC1 (centres undefined) | 94.4 | · | ·
CCC(=O)Nc1c(S(=O)(=O)c2ccc(C)cc2)c2nc3ccccc3nc2n1C(C)c1ccccc1 (centres undefined) | 44.4 | · | ·
CCN(CC(=O)NCc1cccs1)C(=O)CCCOc1ccc(C(C)(C)C)cc1 | 42.1 | · | ·
COCCNC(=O)CN(c1cccc(OC)c1)S(=O)(=O)c1ccc(C)cc1 | 57.1 | · | ·
